# Key:
# NCI-H226 = assay: Antitumor activity against human NCI-H226 cells after 48 hrs by MTT assay; assay type: functional, cell-based; settings: NCI-H226, 48 h
# Outline: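 Cells grown at 37 °C in humidified 5% CO2, seeded at 1×10^4 cells/well, and allowed to attach for 24 h. They were then exposed to a range of concentrations for 48 h, washed with PBS, and given 1 mg/ml MTT for 2 h. Formazan was dissolved in DMSO and read at 570 nm.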
# ACHN = assay: Antitumor activity against human ACHN cells after 48 hrs by MTT assay; assay type: functional, cell-based
structure (smiles),measurement,setting,value
OCc1ccc(-c2nn(Cc3ccccc3)c3ccccc23)o1,IC50,NCI-H226,25 µM
same,IC50,ACHN,0.3 µM

# Source: ChEMBL document CHEMBL1157034, “Synthesis of 1-benzyl-3-(5-hydroxymethyl-2-furyl)selenolo[3,2-c]pyrazole derivatives as new anticancer agents” (Eur J Med Chem, 2010)
